This passage reports IC50, inhibition and Ratio IC50 results from ChEMBL document CHEMBL4257496, “Discovery and biological evaluation of N5-substituted 6,7-dioxo-6,7-dihydropteridine derivatives as potent Bruton's tyrosine kinase inhibitors” (Medchemcomm, 2018).

The target in assay [1] is T1, Tyrosine-protein kinase BTK (Homo sapiens, UniProt Q06187). Nature of the assay: Inhibition of recombinant human full-length N-terminal His6-tagged BTK expressed in baculovirus infected Sf21insect cells using poly (4:1 Glu, Tyr) as substrate measured after 1 hr by ELISA. In general terms: An ELISA detects its analyte on a solid surface through an enzyme-linked reagent.

In assay [2] the test system is Ramos. Kind of assay: Antiproliferative activity against human Ramos cells after 72 hrs by MTT assay. The format is functional, cell-based. The method in brief: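 Ramos Burkitt's lymphoma cells (RPMI-1640 with 10% FBS, 37 °C, 5% CO2) were seeded and grown 2 h, then exposed to a range of concentrations in PBS, each in triplicate, for 72 h. MTT was added for 4 h at 37 °C, followed by SDS lysis buffer, and absorbance was read at 570 nm. Inhibition rate = [1 – (A treated/A control)] × 100%. Values are means ± SD of at least two independent determinations.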
Background: Formazan colour is commonly taken as a measure of viable cells.

Assay [3] concerns the target T1, Tyrosine-protein kinase BTK. Nature of the assay: Inhibition of anti-IgM-stimulated BTK activation in human Ramos cells assessed as reduction in PLCgamma2 phosphorylation at Y759 residue at 5 nM preincubated for 1.5 hrs followed by anti-IgM stimulation and measured after 15 mins by Western blot analysis. The format is cell-based. An outline of the steps:
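Ramos cells were serum-starved 2 h and treated with compound for 1.5 h. They were then stimulated with anti-IgM (2.5 μg mL–1) for 15 min. Cells were lysed by boiling 30 min in Tris-HCl pH 6.8/DTT/SDS buffer and analysed by western blot. Blots were probed for BTK, p-BTK (Tyr223), PLCγ2 and p-PLCγ2, with β-actin or α-tubulin as loading controls.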
A general note: Immunoblotting shows a protein as a band on a membrane.

Assay [4] has the same target. Kind of assay: Inhibition of anti-IgM-induced BTK phosphorylation at Y223 residue in human Ramos cells at 5 nM preincubated for 1.5 hrs followed by anti-IgM stimulation and measured after 15 mins by Western blot analysis.
For assay [5], the target named is Epidermal growth factor receptor (Homo sapiens) (UniProt P00533). Kind of assay: Inhibition of EGFR (unknown origin) at 100 nM using poly (4:1 Glu, Tyr) as substrate measured after 1 hr by ELISA. The method in brief:
(§1)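 ELISA kinase assay. Poly(Glu,Tyr)4:1 substrate was precoated at 20 μg mL–1. Active kinase was incubated with compound in 50 mM HEPES pH 7.4, 20 mM MgCl2, 0.1 mM MnCl2, 0.2 mM Na3VO4, 1 mM DTT and 5 μM ATP at 37 °C for 1 h. Phosphotyrosine was detected with anti-phosphotyrosine PY99 and an HRP secondary antibody, developed with OPD, and absorbance was read at 492 nm.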

Assay [6] has as its target Receptor tyrosine-protein kinase erbB-4 (Homo sapiens) (UniProt Q15303). Kind of assay: Inhibition of ErbB4 (unknown origin) at 100 nM using poly (4:1 Glu, Tyr) as substrate measured after 1 hr by ELISA. An outline of the steps:
as §1

Assay [7] concerns the target Receptor tyrosine-protein kinase erbB-2 (Homo sapiens) (UniProt P04626). Nature of the assay: Inhibition of ErbB2 (unknown origin) at 100 nM using poly (4:1 Glu, Tyr) as substrate measured after 1 hr by ELISA relative to control. An outline of the steps: as §1
The target of assay [8] is T2, Tyrosine-protein kinase ITK/TSK (Homo sapiens) (UniProt Q08881).
T2 sequence (whole entry): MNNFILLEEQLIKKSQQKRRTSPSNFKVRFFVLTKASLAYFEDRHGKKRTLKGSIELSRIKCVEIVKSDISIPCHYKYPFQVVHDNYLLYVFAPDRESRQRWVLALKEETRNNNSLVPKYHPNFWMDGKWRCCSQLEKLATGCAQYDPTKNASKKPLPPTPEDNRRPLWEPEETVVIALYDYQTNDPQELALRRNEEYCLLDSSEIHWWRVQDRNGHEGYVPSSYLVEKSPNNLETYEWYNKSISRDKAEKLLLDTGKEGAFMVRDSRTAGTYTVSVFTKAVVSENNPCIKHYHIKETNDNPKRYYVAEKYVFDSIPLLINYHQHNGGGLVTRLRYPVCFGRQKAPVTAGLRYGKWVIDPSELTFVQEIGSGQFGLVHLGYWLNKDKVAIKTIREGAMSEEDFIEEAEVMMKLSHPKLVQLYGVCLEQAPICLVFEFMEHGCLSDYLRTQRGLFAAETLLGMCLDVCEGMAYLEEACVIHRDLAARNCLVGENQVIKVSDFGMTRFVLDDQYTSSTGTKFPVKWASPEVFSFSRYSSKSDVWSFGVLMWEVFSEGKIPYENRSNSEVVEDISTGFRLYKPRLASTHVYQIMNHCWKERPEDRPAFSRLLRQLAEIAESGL
Nature of the assay: Inhibition of ITK (unknown origin) at 100 nM using poly (4:1 Glu, Tyr) as substrate measured after 1 hr by ELISA relative to control. The method in brief: as §1

The target of assay [9] is Proto-oncogene tyrosine-protein kinase receptor Ret (Homo sapiens) (UniProt P07949). Nature of the assay: Inhibition of RET (unknown origin) at 100 nM using poly (4:1 Glu, Tyr) as substrate measured after 1 hr by ELISA relative to control. The method in brief:
as §1

The species entered for assay [10] is Homo sapiens. Kind of assay: Selectivity ratio of IC50 for EGFR (unknown origin) to IC50 for recombinant human full-length N-terminal His6-tagged BTK expressed in baculovirus infected Sf21insect cells.

Active and inactive are the calls of the source. No cut-off for these calls is given here.

Receptor tyrosine-protein kinase erbB-2 (Homo sapiens), sequence (P04626 whole entry): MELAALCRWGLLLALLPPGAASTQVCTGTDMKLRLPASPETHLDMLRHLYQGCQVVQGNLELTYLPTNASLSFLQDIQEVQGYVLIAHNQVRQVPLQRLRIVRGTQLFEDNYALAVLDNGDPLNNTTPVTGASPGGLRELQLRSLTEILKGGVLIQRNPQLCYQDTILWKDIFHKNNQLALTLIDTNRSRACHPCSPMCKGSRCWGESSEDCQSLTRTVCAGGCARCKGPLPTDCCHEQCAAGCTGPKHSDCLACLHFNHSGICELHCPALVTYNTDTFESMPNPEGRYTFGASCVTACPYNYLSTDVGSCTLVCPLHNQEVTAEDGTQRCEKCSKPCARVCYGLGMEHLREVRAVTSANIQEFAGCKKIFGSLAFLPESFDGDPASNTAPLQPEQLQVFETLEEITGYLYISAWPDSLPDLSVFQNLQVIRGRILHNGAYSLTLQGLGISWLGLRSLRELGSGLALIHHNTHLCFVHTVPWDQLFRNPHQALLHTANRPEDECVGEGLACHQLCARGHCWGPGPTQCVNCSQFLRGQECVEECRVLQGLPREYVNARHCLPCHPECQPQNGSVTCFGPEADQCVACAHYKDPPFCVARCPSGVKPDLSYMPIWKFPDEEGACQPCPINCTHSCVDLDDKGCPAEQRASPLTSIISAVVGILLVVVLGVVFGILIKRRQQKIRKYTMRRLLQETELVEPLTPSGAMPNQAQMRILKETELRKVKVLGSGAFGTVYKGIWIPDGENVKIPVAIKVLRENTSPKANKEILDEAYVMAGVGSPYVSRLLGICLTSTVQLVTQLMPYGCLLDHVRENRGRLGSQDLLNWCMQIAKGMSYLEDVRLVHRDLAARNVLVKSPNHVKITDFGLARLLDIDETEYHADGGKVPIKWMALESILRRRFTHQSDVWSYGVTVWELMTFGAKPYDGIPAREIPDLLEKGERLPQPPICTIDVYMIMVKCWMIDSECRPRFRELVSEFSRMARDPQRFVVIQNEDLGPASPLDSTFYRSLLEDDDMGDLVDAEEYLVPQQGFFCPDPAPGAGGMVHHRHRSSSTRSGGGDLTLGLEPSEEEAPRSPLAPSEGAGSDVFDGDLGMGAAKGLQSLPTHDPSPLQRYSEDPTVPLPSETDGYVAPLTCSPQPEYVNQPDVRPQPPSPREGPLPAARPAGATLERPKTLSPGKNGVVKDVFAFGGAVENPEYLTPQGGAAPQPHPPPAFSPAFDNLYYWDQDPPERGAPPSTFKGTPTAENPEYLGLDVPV
Epidermal growth factor receptor (Homo sapiens), sequence (P00533 whole entry): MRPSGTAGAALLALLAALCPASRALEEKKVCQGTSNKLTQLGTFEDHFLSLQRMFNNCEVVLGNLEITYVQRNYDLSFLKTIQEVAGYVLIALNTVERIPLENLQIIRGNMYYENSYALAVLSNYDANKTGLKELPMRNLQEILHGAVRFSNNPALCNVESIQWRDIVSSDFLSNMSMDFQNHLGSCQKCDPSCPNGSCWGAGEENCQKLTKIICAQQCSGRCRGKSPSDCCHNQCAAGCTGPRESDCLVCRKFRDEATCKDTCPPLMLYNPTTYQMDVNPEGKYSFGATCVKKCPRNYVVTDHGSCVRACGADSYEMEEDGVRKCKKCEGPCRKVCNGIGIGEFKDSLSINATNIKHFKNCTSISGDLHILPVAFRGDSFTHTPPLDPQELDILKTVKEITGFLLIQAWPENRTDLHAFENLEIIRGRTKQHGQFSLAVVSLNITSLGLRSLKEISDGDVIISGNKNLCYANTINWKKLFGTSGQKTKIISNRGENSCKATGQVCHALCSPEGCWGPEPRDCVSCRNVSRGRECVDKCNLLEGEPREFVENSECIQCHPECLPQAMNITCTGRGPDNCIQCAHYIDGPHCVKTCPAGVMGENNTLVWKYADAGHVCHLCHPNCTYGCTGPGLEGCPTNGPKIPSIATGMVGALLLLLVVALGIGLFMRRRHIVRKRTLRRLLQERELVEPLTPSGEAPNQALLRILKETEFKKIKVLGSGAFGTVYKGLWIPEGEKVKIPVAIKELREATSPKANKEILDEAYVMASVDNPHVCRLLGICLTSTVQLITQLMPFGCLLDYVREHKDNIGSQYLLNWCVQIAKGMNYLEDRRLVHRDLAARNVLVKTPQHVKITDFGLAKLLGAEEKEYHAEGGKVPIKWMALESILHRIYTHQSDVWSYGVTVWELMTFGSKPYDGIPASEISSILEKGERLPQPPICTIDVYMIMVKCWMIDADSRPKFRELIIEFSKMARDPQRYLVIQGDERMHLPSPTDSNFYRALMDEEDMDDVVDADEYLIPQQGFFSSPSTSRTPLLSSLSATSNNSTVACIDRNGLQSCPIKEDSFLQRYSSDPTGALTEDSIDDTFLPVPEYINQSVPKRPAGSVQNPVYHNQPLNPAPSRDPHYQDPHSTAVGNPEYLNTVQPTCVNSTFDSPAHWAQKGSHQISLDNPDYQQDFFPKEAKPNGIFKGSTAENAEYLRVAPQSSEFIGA
T1 sequence (Q06187 whole entry): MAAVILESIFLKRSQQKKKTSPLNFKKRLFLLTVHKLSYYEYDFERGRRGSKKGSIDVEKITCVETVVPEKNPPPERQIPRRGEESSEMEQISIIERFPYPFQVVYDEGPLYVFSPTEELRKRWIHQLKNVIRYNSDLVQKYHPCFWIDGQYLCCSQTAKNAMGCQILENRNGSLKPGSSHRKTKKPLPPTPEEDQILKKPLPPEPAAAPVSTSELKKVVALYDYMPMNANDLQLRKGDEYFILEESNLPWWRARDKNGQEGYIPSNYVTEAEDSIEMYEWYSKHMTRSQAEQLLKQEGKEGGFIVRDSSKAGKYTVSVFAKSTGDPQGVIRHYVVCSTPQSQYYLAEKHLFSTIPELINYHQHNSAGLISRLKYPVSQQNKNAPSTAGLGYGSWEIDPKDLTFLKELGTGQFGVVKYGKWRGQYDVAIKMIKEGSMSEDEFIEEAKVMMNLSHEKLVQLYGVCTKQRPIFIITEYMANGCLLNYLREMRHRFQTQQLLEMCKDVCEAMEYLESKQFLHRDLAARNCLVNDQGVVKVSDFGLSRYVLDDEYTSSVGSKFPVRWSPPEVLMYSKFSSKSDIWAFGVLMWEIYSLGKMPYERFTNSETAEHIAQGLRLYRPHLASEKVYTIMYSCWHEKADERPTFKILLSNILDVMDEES
Receptor tyrosine-protein kinase erbB-4 (Homo sapiens), sequence (Q15303 whole entry): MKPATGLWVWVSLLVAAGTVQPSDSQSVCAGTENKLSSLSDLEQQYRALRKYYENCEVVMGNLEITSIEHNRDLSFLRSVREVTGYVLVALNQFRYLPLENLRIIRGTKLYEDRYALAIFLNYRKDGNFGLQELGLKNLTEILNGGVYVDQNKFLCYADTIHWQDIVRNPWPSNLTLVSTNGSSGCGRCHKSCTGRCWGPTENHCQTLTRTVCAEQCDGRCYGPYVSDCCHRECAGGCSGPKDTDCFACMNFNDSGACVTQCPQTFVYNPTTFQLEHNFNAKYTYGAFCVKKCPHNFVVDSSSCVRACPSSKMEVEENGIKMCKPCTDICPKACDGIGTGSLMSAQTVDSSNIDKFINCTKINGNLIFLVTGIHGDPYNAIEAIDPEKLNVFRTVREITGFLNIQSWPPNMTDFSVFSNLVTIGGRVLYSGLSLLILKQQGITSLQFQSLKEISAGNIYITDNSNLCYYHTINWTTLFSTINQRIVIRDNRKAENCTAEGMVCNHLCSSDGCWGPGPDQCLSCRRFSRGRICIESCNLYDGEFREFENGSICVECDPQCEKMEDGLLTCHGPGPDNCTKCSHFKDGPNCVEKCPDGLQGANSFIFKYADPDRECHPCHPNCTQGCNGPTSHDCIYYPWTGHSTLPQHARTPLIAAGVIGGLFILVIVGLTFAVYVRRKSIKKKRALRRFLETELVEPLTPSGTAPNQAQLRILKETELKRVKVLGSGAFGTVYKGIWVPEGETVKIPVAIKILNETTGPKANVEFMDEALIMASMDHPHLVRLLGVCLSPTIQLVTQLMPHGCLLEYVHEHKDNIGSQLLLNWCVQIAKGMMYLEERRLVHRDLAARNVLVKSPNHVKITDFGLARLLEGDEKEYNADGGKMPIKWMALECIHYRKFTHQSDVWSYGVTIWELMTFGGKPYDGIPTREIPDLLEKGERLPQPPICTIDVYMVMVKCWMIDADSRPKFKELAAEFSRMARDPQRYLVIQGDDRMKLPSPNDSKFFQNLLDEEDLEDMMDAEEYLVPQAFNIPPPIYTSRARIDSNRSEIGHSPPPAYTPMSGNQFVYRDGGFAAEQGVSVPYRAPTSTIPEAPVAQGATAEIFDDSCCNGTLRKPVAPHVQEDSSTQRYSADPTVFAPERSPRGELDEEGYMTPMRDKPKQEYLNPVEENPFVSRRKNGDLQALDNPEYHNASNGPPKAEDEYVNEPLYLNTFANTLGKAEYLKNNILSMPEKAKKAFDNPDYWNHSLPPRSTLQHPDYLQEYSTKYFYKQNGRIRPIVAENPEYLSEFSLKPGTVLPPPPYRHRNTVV

`C=CC(=O)Nc1cccc(-n2c(=O)c(=O)n(C(C)C)c3cnc(Nc4ccc(N(C)CCN(C)C)cc4OC)nc32)c1`: the IC50 in assay [1] stood at 20.8 nM.
For the compound `C=CC(=O)N1CCC[C@@H](n2nc(-c3ccc(Oc4ccccc4)cc3)c3c(N)ncnc32)C1` [IBRUTINIB], the IC50 in assay [2] amounted to 6180 nM.
For the compound `C=CC(=O)Nc1cccc(-n2c(=O)c(=O)n(C)c3cnc(Nc4ccc(N5CCN(C)CC5)cc4OC)nc32)c1`, the concentration for half-maximal inhibition (IC50) in assay [1] stood at 237 nM.
With `C=CC(=O)Nc1cccc(-n2c(=O)c(=O)n(CCC)c3cnc(Nc4ccc(N5CCN(C)CC5)cc4OC)nc32)c1`, in [1], the IC50 stood at 21.8 nM.
Turning to `C=CC(=O)Nc1cccc(-n2c(=O)c(=O)[nH]c3cnc(Nc4ccc(N5CCN(C)CC5)cc4OC)nc32)c1`, the IC50 was 5.4 nM in assay [1] and greater than 100000 nM in assay [2]. For the same compound, the inhibition result in assay [3] and in assay [4] was “inactive” in each case.
As for `C=CC(=O)Nc1cccc(-n2c(=O)c(=O)n(CC)c3cnc(Nc4ccc(N5CCN(C)CC5)cc4OC)nc32)c1`, the IC50 in [1] amounted to 17.2 nM.
Consider `C=CC(=O)Nc1cccc(-n2c(=O)c(=O)n(C(C)C)c3cnc(Nc4ccc(OCCN(C)C)cc4OC)nc32)c1`, for which the IC50 in [1] stood at 31.9 nM.
Same read-out and setting: to `C=CC(=O)Nc1cccc(-n2c(=O)c(=O)n(C(C)C)c3cnc(Nc4ccc(N5CCC(N6CCN(C)CC6)CC5)cc4OC)nc32)c1` belongs 12.8 nM.
Turning to `C=CC(=O)Nc1cccc(-n2c(=O)c(=O)n(C(C)C)c3cnc(Nc4ccc(N5CCN(C)CC5)c(C)c4)nc32)c1`, the IC50 in assay [1] is 1.9 nM; in assay [2], 9370 nM. The inhibition result in [3], in assay [5], in assay [6] and in assay [4] was “Active” in each case. Moreover, the inhibition in assay [7] was less than 35%; in assay [8] it was less than 35%; in assay [9], greater than 70%.
Consider `C=CC(=O)Nc1cccc(-n2c(=O)c(=O)n(C(C)C)c3cnc(Nc4ccc(N5CCN(C)CC5)cc4OC)nc32)c1`, for which the IC50 in assay [1] worked out at 47.4 nM. The inhibition entry in assay [5] and in assay [6] was “Active” in each case. For the same compound, the inhibition in assay [7] and in assay [8] was less than 35% throughout. In addition, in assay [10], the Ratio IC50 was 23.
Consider `C=CC(=O)Nc1cccc(-n2c(=O)c(=O)n(C(C)C)c3cnc(Nc4ccc(N5CCN(C)CC5)c(OC)c4)nc32)c1`, for which the concentration for half-maximal inhibition (IC50) in assay [1] was 2.4 nM; in [2], 10100 nM. For the same compound, the inhibition result in [3], in [5], in assay [6] and in assay [4] was “Active” throughout. The inhibition is less than 35% in [7], less than 35% in [8] and greater than 70% in [9].

What is called IC50 is the concentration at which inhibition is half-maximal. Broadly, the inhibition is how much of the control response was suppressed.
